The results in this text go back to ChEMBL document CHEMBL4043201, “Conjugates of 18β-glycyrrhetinic acid derivatives with 3-(1H-benzo[d]imidazol-2-yl)propanoic acid as Pin1 inhibitors displaying anti-prostate cancer ability” (Bioorg Med Chem, 2017).

Where only a bound is given, the exact number is not on record here.

One test has as its system PC-3. The test is described as follows: Antiproliferative activity against human PC3 cells assessed as inhibition of cell growth incubated for 96 hrs by MTT assay. The class given is functional. Conditions: PC-3, 96 h. The gist of the method:
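PC-3 cells grown in RPMI1640 with 10% heat-inactivated FBS, seeded at 2×10^4 cells/well and kept 24 h at 37 °C in 5% CO2. Compounds were then added at various concentrations for 96 h. MTT (2 mg/mL) was added for a further 4 h, cells dissolved in DMSO, and A570 read. Growth was treated/untreated cell number, with GI50 calculated from inhibition ratios. Mean of three independent runs.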
For orientation: Formazan colour is commonly taken as a measure of viable cells.
A word on the GI50: it is the concentration that inhibits growth by half. Take `CC1(C)[C@@H](O)CC[C@]2(C)[C@H]3C(=O)C=C4[C@@H]5C[C@@](C)(C(=O)OCCn6c(CCC(=O)O)nc7ccccc76)CC[C@]5(C)CC[C@@]4(C)[C@]3(C)CC[C@@H]12`: the GI50 is above 50 µM.
The same measure, in the same setting: the figure for `CC1(C)[C@@H](O)CC[C@]2(C)[C@H]3CC=C4[C@@H]5C[C@@](C)(C(=O)OCCCn6c(CCC(=O)O)nc7ccccc76)CC[C@]5(C)CC[C@@]4(C)[C@]3(C)CC[C@@H]12` is 25.6 µM; for `CC(=O)O[C@H]1CC[C@]2(C)[C@H]3C(=O)C=C4[C@@H]5C[C@@](C)(C(=O)NCCCn6c(CCC(=O)O)nc7ccccc76)CC[C@]5(C)CC[C@@]4(C)[C@]3(C)CC[C@H]2C1(C)C` it is above 50 µM; for `CC(=O)O[C@H]1CC[C@]2(C)[C@H]3C(=O)C=C4[C@@H]5C[C@@](C)(C(=O)OCCn6c(CCC(=O)O)nc7ccccc76)CC[C@]5(C)CC[C@@]4(C)[C@]3(C)CC[C@H]2C1(C)C` it is 27.4 µM.
Same read-out and setting: the figure for `CC1(C)[C@@H](O)CC[C@]2(C)[C@H]3C(=O)C=C4[C@@H]5C[C@@](C)(C(=O)OCCCn6c(CCC(=O)O)nc7ccccc76)CC[C@]5(C)CC[C@@]4(C)[C@]3(C)CC[C@@H]12` is above 50 µM.
Take `O=C(O)CCc1nc2ccccc2[nH]1` [PROCODAZOLE]: the concentration for 50% growth inhibition (GI50) is above 50 µM.
As to `CC(=O)O[C@H]1CC[C@]2(C)[C@H]3CC=C4[C@@H]5C[C@@](C)(C(=O)OCCn6c(CCC(=O)O)nc7ccccc76)CC[C@]5(C)CC[C@@]4(C)[C@]3(C)CC[C@H]2C1(C)C`, the GI50 stood at 10.9 µM.
Take `CC(=O)O[C@H]1CC[C@]2(C)[C@H]3C(=O)C=C4[C@@H]5C[C@@](C)(C(=O)NCCn6c(CCC(=O)O)nc7ccccc76)CC[C@]5(C)CC[C@@]4(C)[C@]3(C)CC[C@H]2C1(C)C`: the GI50 was above 50 µM.
Take `CC1(C)C(=O)CC[C@]2(C)[C@H]3C(=O)C=C4[C@@H]5C[C@@](C)(C(=O)OCCCn6c(CCC(=O)O)nc7ccccc76)CC[C@]5(C)CC[C@@]4(C)[C@]3(C)CC[C@@H]12`: the GI50 is 35.6 µM.
Same read-out and setting: the value for `COC(=O)[C@@]1(C)CC[C@]2(C)CC[C@]3(C)C(=CC(=O)[C@@H]4[C@@]5(C)CC[C@H](OC(=O)Cn6c(CCC(=O)O)nc7ccccc76)C(C)(C)[C@@H]5CC[C@]43C)[C@@H]2C1` was 7.8 µM.

A further test has as its system LNCaP. The test is described as follows: Antiproliferative activity against human LNCAP cells assessed as inhibition of cell growth incubated for 96 hrs by MTT assay. Format: functional.
Details: not given
The gist of the method:
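MTT growth assay. Cells seeded at 2×10^4 per well and held 24 h at 37 °C under 5% CO2 before compound was added at a range of concentrations. Exposure lasted 96 h, then 2 mg/mL MTT was added for 4 h. Cells were dissolved in DMSO and absorbance read at 570 nm. Growth was taken as treated/untreated cell number. GI50 was derived from the inhibition ratios. Three independent experiments, mean reported.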
As for `CC1(C)[C@@H](O)CC[C@]2(C)[C@H]3C(=O)C=C4[C@@H]5C[C@@](C)(C(=O)OCCn6c(CCC(=O)O)nc7ccccc76)CC[C@]5(C)CC[C@@]4(C)[C@]3(C)CC[C@@H]12`, the GI50 was above 50 µM.
Same read-out and setting: the figure for `CC1(C)[C@@H](O)CC[C@]2(C)[C@H]3CC=C4[C@@H]5C[C@@](C)(C(=O)OCCCn6c(CCC(=O)O)nc7ccccc76)CC[C@]5(C)CC[C@@]4(C)[C@]3(C)CC[C@@H]12` is 42.7 µM; for `CC(=O)O[C@H]1CC[C@]2(C)[C@H]3C(=O)C=C4[C@@H]5C[C@@](C)(C(=O)NCCCn6c(CCC(=O)O)nc7ccccc76)CC[C@]5(C)CC[C@@]4(C)[C@]3(C)CC[C@H]2C1(C)C` it is above 50 µM.
Consider `CC(=O)O[C@H]1CC[C@]2(C)[C@H]3C(=O)C=C4[C@@H]5C[C@@](C)(C(=O)OCCn6c(CCC(=O)O)nc7ccccc76)CC[C@]5(C)CC[C@@]4(C)[C@]3(C)CC[C@H]2C1(C)C`, for which the GI50 is 24.4 µM.
In the case of `CC1(C)[C@@H](O)CC[C@]2(C)[C@H]3C(=O)C=C4[C@@H]5C[C@@](C)(C(=O)OCCCn6c(CCC(=O)O)nc7ccccc76)CC[C@]5(C)CC[C@@]4(C)[C@]3(C)CC[C@@H]12`, the GI50 is above 50 µM.
Take `O=C(O)CCc1nc2ccccc2[nH]1` [PROCODAZOLE]: the GI50 was above 50 µM.
As to `CC(=O)O[C@H]1CC[C@]2(C)[C@H]3CC=C4[C@@H]5C[C@@](C)(C(=O)OCCn6c(CCC(=O)O)nc7ccccc76)CC[C@]5(C)CC[C@@]4(C)[C@]3(C)CC[C@H]2C1(C)C`, the GI50 is 13.3 µM.
The same measure, in the same setting: the value for `CC(=O)O[C@H]1CC[C@]2(C)[C@H]3C(=O)C=C4[C@@H]5C[C@@](C)(C(=O)NCCn6c(CCC(=O)O)nc7ccccc76)CC[C@]5(C)CC[C@@]4(C)[C@]3(C)CC[C@H]2C1(C)C` was above 50 µM; that for `CC1(C)C(=O)CC[C@]2(C)[C@H]3C(=O)C=C4[C@@H]5C[C@@](C)(C(=O)OCCCn6c(CCC(=O)O)nc7ccccc76)CC[C@]5(C)CC[C@@]4(C)[C@]3(C)CC[C@@H]12` was 29.3 µM.
The same measure, in the same setting: the figure for `COC(=O)[C@@]1(C)CC[C@]2(C)CC[C@]3(C)C(=CC(=O)[C@@H]4[C@@]5(C)CC[C@H](OC(=O)Cn6c(CCC(=O)O)nc7ccccc76)C(C)(C)[C@@H]5CC[C@]43C)[C@@H]2C1` is 13.2 µM.

In another test the target is T1, Peptidyl-prolyl cis-trans isomerase NIMA-interacting 1 (Homo sapiens, UniProt Q13526). Description: Inhibition of Pin1 (unknown origin) assessed as reduction in peptidyl-prolyl isomerase activity at 10 uM incubated for 30 mins using Suc-Ala-Glu-cis-Pro-Phe-4-nitroanilide substrate by protease coupled assay.
T1 sequence (Q13526 whole entry): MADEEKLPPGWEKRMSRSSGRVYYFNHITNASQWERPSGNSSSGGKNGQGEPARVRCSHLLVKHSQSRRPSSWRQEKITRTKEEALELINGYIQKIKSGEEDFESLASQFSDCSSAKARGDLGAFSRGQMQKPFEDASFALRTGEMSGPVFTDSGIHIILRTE
Details: not given
A digest of the protocol: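 Commercial Pin1 in 35 mM HEPES pH 7.8 was pre-equilibrated with compound (DMSO solutions) for 30 min at 10 °C. Ice-cold chymotrypsin (stock 60 mg/mL in 0.001 M HCl) was added, then Suc-Ala-Glu-cis-Pro-Phe-4-nitroanilide in 0.47 mol/L LiCl/trifluoroethanol was added to start the reaction. Absorbance at 390 nm was monitored for 90 s at 10 °C.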
A word on the inhibition: it is the share of the control response that was lost under treatment. `CC1(C)[C@@H](O)CC[C@]2(C)[C@H]3C(=O)C=C4[C@@H]5C[C@@](C)(C(=O)OCCn6c(CCC(=O)O)nc7ccccc76)CC[C@]5(C)CC[C@@]4(C)[C@]3(C)CC[C@@H]12`: the inhibition is 60%.
Take `CC1(C)[C@@H](O)CC[C@]2(C)[C@H]3CC=C4[C@@H]5C[C@@](C)(C(=O)OCCCn6c(CCC(=O)O)nc7ccccc76)CC[C@]5(C)CC[C@@]4(C)[C@]3(C)CC[C@@H]12`: the inhibition turned out to be 100%.
As to `CC(=O)O[C@H]1CC[C@]2(C)[C@H]3C(=O)C=C4[C@@H]5C[C@@](C)(C(=O)NCCCn6c(CCC(=O)O)nc7ccccc76)CC[C@]5(C)CC[C@@]4(C)[C@]3(C)CC[C@H]2C1(C)C`, the inhibition came out at 50%.
Take `CC(=O)O[C@H]1CC[C@]2(C)[C@H]3C(=O)C=C4[C@@H]5C[C@@](C)(C(=O)OCCn6c(CCC(=O)O)nc7ccccc76)CC[C@]5(C)CC[C@@]4(C)[C@]3(C)CC[C@H]2C1(C)C`: the inhibition amounted to 100%.
Regarding `CC1(C)[C@@H](O)CC[C@]2(C)[C@H]3C(=O)C=C4[C@@H]5C[C@@](C)(C(=O)OCCCn6c(CCC(=O)O)nc7ccccc76)CC[C@]5(C)CC[C@@]4(C)[C@]3(C)CC[C@@H]12`, the inhibition turned out to be 40%.
In the case of `O=C(O)CCc1nc2ccccc2[nH]1` [PROCODAZOLE], the inhibition was 23%.
For `CC(=O)O[C@H]1CC[C@]2(C)[C@H]3CC=C4[C@@H]5C[C@@](C)(C(=O)OCCn6c(CCC(=O)O)nc7ccccc76)CC[C@]5(C)CC[C@@]4(C)[C@]3(C)CC[C@H]2C1(C)C`, the inhibition worked out at 94%.
As for `CC(=O)O[C@H]1CC[C@]2(C)[C@H]3C(=O)C=C4[C@@H]5C[C@@](C)(C(=O)NCCn6c(CCC(=O)O)nc7ccccc76)CC[C@]5(C)CC[C@@]4(C)[C@]3(C)CC[C@H]2C1(C)C`, the inhibition turned out to be 27%.
The same measure, in the same setting: the value for `CC1(C)C(=O)CC[C@]2(C)[C@H]3C(=O)C=C4[C@@H]5C[C@@](C)(C(=O)OCCCn6c(CCC(=O)O)nc7ccccc76)CC[C@]5(C)CC[C@@]4(C)[C@]3(C)CC[C@@H]12` was 77%; that for `COC(=O)[C@@]1(C)CC[C@]2(C)CC[C@]3(C)C(=CC(=O)[C@@H]4[C@@]5(C)CC[C@H](OC(=O)Cn6c(CCC(=O)O)nc7ccccc76)C(C)(C)[C@@H]5CC[C@]43C)[C@@H]2C1` was 100%.

In the next test the target is T1, Peptidyl-prolyl cis-trans isomerase NIMA-interacting 1. Description: Inhibition of Pin1 (unknown origin) assessed as reduction in peptidyl-prolyl isomerase activity incubated for 30 mins using Suc-Ala-Glu-cis-Pro-Phe-4-nitroanilide substrate by protease coupled assay.
Details: not given
Broadly, the IC50 is the concentration needed to halve the response being measured. For `CC1(C)[C@@H](O)CC[C@]2(C)[C@H]3CC=C4[C@@H]5C[C@@](C)(C(=O)OCCCn6c(CCC(=O)O)nc7ccccc76)CC[C@]5(C)CC[C@@]4(C)[C@]3(C)CC[C@@H]12`, the IC50 worked out at 2820 nM.
On to `CC(=O)O[C@H]1CC[C@]2(C)[C@H]3C(=O)C=C4[C@@H]5C[C@@](C)(C(=O)OCCn6c(CCC(=O)O)nc7ccccc76)CC[C@]5(C)CC[C@@]4(C)[C@]3(C)CC[C@H]2C1(C)C`, for which the IC50 turned out to be 1060 nM.
On the same count and under the same terms, the figure for `CC1(C)[C@@H](O)CC[C@]2(C)[C@H]3C(=O)C=C4[C@@H]5C[C@@](C)(C(=O)OCCCn6c(CCC(=O)O)nc7ccccc76)CC[C@]5(C)CC[C@@]4(C)[C@]3(C)CC[C@@H]12` is above 10000 nM; for `CC(=O)O[C@H]1CC[C@]2(C)[C@H]3CC=C4[C@@H]5C[C@@](C)(C(=O)OCCn6c(CCC(=O)O)nc7ccccc76)CC[C@]5(C)CC[C@@]4(C)[C@]3(C)CC[C@H]2C1(C)C` it is 4790 nM.
As for `CC(=O)O[C@H]1CC[C@]2(C)[C@H]3C(=O)C=C4[C@@H]5C[C@@](C)(C(=O)NCCn6c(CCC(=O)O)nc7ccccc76)CC[C@]5(C)CC[C@@]4(C)[C@]3(C)CC[C@H]2C1(C)C`, the IC50 is above 10000 nM.
In the case of `COC(=O)[C@@]1(C)CC[C@]2(C)CC[C@]3(C)C(=CC(=O)[C@@H]4[C@@]5(C)CC[C@H](OC(=O)Cn6c(CCC(=O)O)nc7ccccc76)C(C)(C)[C@@H]5CC[C@]43C)[C@@H]2C1`, the IC50 came to 1070 nM.

The target is the same in the next test. The test is described as follows: Inhibition of Pin1 in human PC3 cells assessed as reduction in Cyclin D1 protein level at 10 to 30 uM incubated for 24 hrs by Western blot method. Format: cell-based.
Details: not given
A digest of the protocol: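 PC-3 cells were treated 24 h with compound at 10, 20 or 30 μM, with DMSO as control. Cells were lysed in RIPA buffer with protease inhibitors, and 40 μg protein was run on 10% SDS-PAGE and blotted to nitrocellulose. Ponceau S was used as a loading check. Membranes were blocked in 5% milk and probed overnight at 4 °C with anti-cyclin D1 and β-actin, with secondary antibody 1 h at 37 °C. ECL detection.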
A general note: A western blot detects proteins with antibodies after separation by electrophoresis.
With `COC(=O)[C@@]1(C)CC[C@]2(C)CC[C@]3(C)C(=CC(=O)[C@@H]4[C@@]5(C)CC[C@H](OC(=O)Cn6c(CCC(=O)O)nc7ccccc76)C(C)(C)[C@@H]5CC[C@]43C)[C@@H]2C1`, the inhibition result is “Dose-dependent effect”.
